Legend:
Mus musculus [1] = assay: Activity against P388 leukemia was determined in vivo. The percent increase in life span at a compound dose of 25 mg/kg.; type: functional
Summary of the method: (§1)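 P388 leukemia in vivo; dosing given as a single injection on days 1-5. Read-out is the percent increase in life span relative to untreated controls.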

[2] = Half-life period determined in water at room temperature.; type: ADME
[3] = Ratio of the cytotoxic concentrations (I50''s) against H.Ep.-2 and L1210 cells.; type: functional
L1210 = assay: Concentration that produces 50 % inhibition of proliferation of L1210 cells in suspension culture in 48 h,; type: functional, cell-based; conditions: Mus musculus, L1210, 48 h; read-out: I50
Summary of the method: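 L1210 cells grown in suspension culture for 48 h with compound. I50 is the concentration giving 50% inhibition of proliferation relative to control growth.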

HEp-2 = assay: Concentration that produces 50 % inhibition of cloning of H.Ep.-2 cells in suspension culture, over a 12-day period; type: functional, cell-based; conditions: Homo sapiens, HEp-2, 288 h; read-out: I50
Summary of the method: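 H.Ep.-2 cells tested by cloning over a 12-day period. I50 is the concentration giving 50% inhibition of colony formation relative to untreated control growth.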

Mus musculus [4] = assay: Activity against P388 leukemia was determined in vivo. The percent increase in life span at a compound dose of 100 mg/kg.; type: functional; summary of the method: as §1
Mus musculus [5] = assay: Activity against P388 leukemia was determined in vivo. The percent increase in life span at a compound dose of 12.5 mg/kg.; type: functional; summary of the method: as §1
Mus musculus [6] = assay: Activity against P388 leukemia was determined in vivo. The percent increase in life span at a compound dose of 50 mg/kg.; type: functional; summary of the method: as §1
[7] = Ratio of the cytotoxic concentrations (I50's) against H.Ep.-2 and L1210 cells.; type: functional
Mus musculus [8] = assay: Activity against P388 leukemia was determined in vivo. The percent increase in life span at a compound dose of 200 mg/kg.; type: functional; summary of the method: as §1

| Compound | ILS at 25 mg/kg (Mus musculus [1]) | half-life [2] | Ratio [3] | IC50 (L1210) | IC50 (HEp-2) | ILS at 100 mg/kg (Mus musculus [4]) | ILS at 12.5 mg/kg (Mus musculus [5]) | ILS at 50 mg/kg (Mus musculus [6]) | Ratio [7] | ILS at 200 mg/kg (Mus musculus [8]) |
| --- | --- | --- | --- | --- | --- | --- | --- | --- | --- | --- |
| Cc1cn(C2CC(O)C(CCC(=O)CI)O2)c(=O)[nH]c1=O (stereo not given) | 16% | 4 h | 16 | 20 µM | 17 µM | – | – | – | – | – |
| Cc1cn(C2CC(O)C(C(=O)Nc3ccc(C(=O)CCl)cc3)O2)c(=O)[nH]c1=O (stereo not given) | – | > 52 h | 14 | 28 µM | 30 µM | 14% | – | – | – | – |
| Cc1cn(C2CC(O)C(CCC(=O)CBr)O2)c(=O)[nH]c1=O (stereo not given) | – | 1.8 h | 16 | 110 µM | 55 µM | – | 16% | – | – | – |
| Cc1cn(C2CC(O)C(CCC(=O)CCl)O2)c(=O)[nH]c1=O (stereo not given) | – | > 52 h | – | 66 µM | 25 µM | – | – | 10% | 10 | – |
| Cc1cn(C2CC(O)C(CNC(=O)c3ccc(C(=O)CBr)cc3)O2)c(=O)[nH]c1=O (stereo not given) | – | 1 h | 15 | > 70 µM | > 40 µM | – | – | 15% | – | – |
| Cc1cn(C2CC(O)C(C(=O)Nc3ccc(C(=O)CBr)cc3)O2)c(=O)[nH]c1=O (stereo not given) | – | 4 h | 38 | 6 µM | 12 µM | – | – | – | – | 38% |
| Cc1cn(C2CC(O)C(C(=O)Nc3ccc(C(=O)CI)cc3)O2)c(=O)[nH]c1=O (stereo not given) | 5% | 13 h | 5 | 8 µM | 29 µM | – | – | – | – | – |

Reference: ChEMBL document CHEMBL1122739, “Potential inhibitors of nucleotide biosynthesis. 2. Halomethyl ketone derivatives of pyrimidine nucleosides” (J Med Chem, 1984)
